# Experimental data of several laboratories.
# Lines come from different studies, so protocols differ.
# Abl2: Abl2 (Mus musculus, UniProt Q4JIM5)
# Si: Sucrase-isomaltase, intestinal (Si, Rattus norvegicus, UniProt P23739)
# BRD1 bromodomain: Bromodomain-containing protein 1, bromodomain (BRD1, Homo sapiens, UniProt O95696)
Structure (SMILES),target,assay,setting,quantity,value
Cc1cnc(NC2CCOCC2)nc1-n1cnc(C(=O)NC(CN)c2cc(F)cc(Cl)c2)c1 (stereo not drawn),Abl2,"enzyme activity, inhibitor, radiometric",1 µM,remaining activity,102%
O=C1OC[C@H]2OC(=O)c3cc(O)c(O)c(O)c3-c3c(O)c(O)c(O)c4c3C(=O)O[C@H]([C@H]3OC(=O)c5c-4c(O)c(O)c(O)c5[C@H]3O)[C@@H]2OC(=O)c2cc(O)c(O)c(O)c2-c2c1cc(O)c(O)c2O,Si,"enzyme activity, inhibitor",100 µg/mL,inhibition,48.3%
COc1cc(Cl)c(C(=O)N[C@@H](CN[C@H]2CC[C@@H](N)CC2)Cc2ccc(C#N)cc2)cc1-c1ccc(CN[C@H](C)c2ccc(C)cc2)o1,"Eukaryotic translation initiation factor 2-alpha kinase 1 (EIF2AK1, Homo sapiens, UniProt Q9BQI3)","enzyme activity, inhibitor",1 µM,remaining activity,93%
O=c1c(O[C@@H]2O[C@H](CO)[C@@H](O)[C@H](O)[C@H]2O)c(-c2ccc(O)c(O)c2)oc2cc(O)cc(O)c12,Si,"enzyme activity, inhibitor",100 µg/mL,inhibition,54.6%
CCOCc1nc(O)c(-c2nnc(Cc3ccc(Cl)cn3)o2)c(O)c1-c1c(OC)cccc1OC,"Apelin receptor (APLNR, Homo sapiens, UniProt P35414)","binding, radioligand",,koff,0.00075 s⁻¹
O=c1c(O[C@@H]2O[C@@H](CO)[C@H](O)[C@H]2O)c(-c2ccc(O)c(O)c2)oc2cc(O)cc(O)c12,Si,"enzyme activity, inhibitor",100 µg/mL,inhibition,52.4%
Cc1ccc(C(=O)Nc2ccc(CN3CCN(C)CC3)c(C(F)(F)F)c2)cc1C#Cc1cnc2cccnn12,"Serine/threonine-protein kinase RIO2 (RIOK2, Homo sapiens, UniProt Q9BVS4)","enzyme activity, inhibitor",23.5 nM,remaining activity,88%
Cn1c2c(c3ccc(Cl)c(Cl)c31)C(C#N)C(C)(C)NC2=O (stereo not drawn),"Rhodopsin kinase GRK1 (GRK1, Homo sapiens, UniProt Q15835)","thermal stability, DSF",10 µM,ΔTm,2.7 °C
Cc1cnc(Nc2ccc(OCCN3CCCC3)cc2)nc1Nc1cccc(S(=O)(=O)NC(C)(C)C)c1,BRD1 bromodomain,"thermal stability, DSF",10 µM,ΔTm,0.51 °C
CCCOc1ccc(OC)c(F)c1C(=O)c1ccc(C(=O)N[C@@H]2CNC[C@H]2NC(=O)c2ccc3[nH]ncc3c2)cc1,Abl2,"enzyme activity, inhibitor",10 µM,remaining activity,87%
O=C(c1ccc(Cl)cc1)N(Cc1ccccc1)C1CCCCC1,"Glucocorticoid receptor (NR3C1, Homo sapiens, UniProt P04150)",cell-free assay,10 µM,inhibition,28.5%
Nc1ncnc2occ(-c3ccc(NC(=O)Nc4cc(C(F)(F)F)ccc4F)cc3)c12,"Phosphatidylinositol 3-kinase catalytic subunit type 3 (PIK3C3, Homo sapiens, UniProt Q8NEB9)",cell-free assay,20 µM,remaining signal,73%
O=C(c1ccc(F)cc1)N(Cc1ccccc1)C1CCCCC1,"5-hydroxytryptamine receptor 1A (HTR1A, Homo sapiens, UniProt P08908)","ligand displacement, radioligand",10 µM,inhibition,2%
Oc1ccc(-c2nc(-c3ccncc3)c(-c3ccc(F)cc3)[nH]2)cc1,BRD1 bromodomain,"thermal stability, DSF",10 µM,ΔTm,0.46 °C
Cc1ccc(NC(=O)c2ccc(C)c(C(F)(F)F)c2)cc1C#Cc1nn(C2CCC(O)CC2)c2ncnc(N)c12 (stereo not drawn),Abl2,cell-free assay,10 µM,remaining signal,-1%
